Screening data: PubChem BioAssay, several laboratories
MEKK3 PB1 HTS – MEKK3-MEK5 PB1 interaction, increase or decrease. AID 1529. binding response (% of control), % at 10 µM. bead-based flow cytometry, Alexa488-MEK5 binding to MEKK3; actives lie on both sides; 0 = blocked by unlabeled MEK5, 100 = vehicle. Q99759. actives 1.4% (n = 290,000);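 active = binding response more than 3 SD above or below the average of its plate-row segment, actives on both sides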;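 also: Alexa488 bead fluorescence after subtracting the streptavidin-only scavenger bead signal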
Target sequence (Q99759 whole entry, looked up): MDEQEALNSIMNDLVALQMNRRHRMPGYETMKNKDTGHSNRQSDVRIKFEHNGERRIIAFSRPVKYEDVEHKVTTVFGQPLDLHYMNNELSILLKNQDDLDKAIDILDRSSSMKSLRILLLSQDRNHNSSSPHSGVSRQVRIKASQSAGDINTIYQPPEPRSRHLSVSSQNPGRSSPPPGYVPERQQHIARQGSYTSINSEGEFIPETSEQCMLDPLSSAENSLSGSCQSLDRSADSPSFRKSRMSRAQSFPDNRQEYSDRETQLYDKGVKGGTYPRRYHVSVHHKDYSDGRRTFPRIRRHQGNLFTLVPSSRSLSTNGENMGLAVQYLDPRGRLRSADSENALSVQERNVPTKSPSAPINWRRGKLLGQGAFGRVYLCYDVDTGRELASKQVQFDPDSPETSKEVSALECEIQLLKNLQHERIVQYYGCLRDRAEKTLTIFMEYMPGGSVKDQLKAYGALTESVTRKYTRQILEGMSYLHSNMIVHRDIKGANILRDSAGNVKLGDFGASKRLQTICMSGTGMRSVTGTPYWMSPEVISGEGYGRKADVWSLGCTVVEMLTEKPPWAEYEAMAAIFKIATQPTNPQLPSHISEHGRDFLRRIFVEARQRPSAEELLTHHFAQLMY
MEKK2mut PB1 HTS – signal of MEK5 binding to mutant human MEKK2 PB1 domain; actives 0.35% (n = 290,000); percent response, % at 10 µM; bead flow cytometry, Alexa488-MEK5 binding to MEKK2 mutant; in the data active = percent response above about 24%, passing the limit was not always enough
UCH37 inh – inhibitors of human deubiquitinating enzyme UCH37. inhibition, % (test concentration not listed). AID 588478. actives 0.33% (n = 330,000). purified proteasome/UCH37, Ub-AMC cleavage fluorescence. Q9Y5K5;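 active = mean inhibition over replicate wells above about 20%, limit read from the data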;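 also: 0% = compound-free wells with enzyme and 100% = wells lacking proteasome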
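Schedule: 30 min plus 25 min, room temperature / Material: human UCH37 within purified proteasomes / Technique: AMC fluorescence intensity at 355/460 nm / Buffer or medium: pH 7.4 Tris-HCl (50 mM) with ovalbumin, ATP-MgCl2, DTT / Controls: wells without proteasome as full block, compound-free enzyme plus substrate as uninhibited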
Apaf1 inhib – human Apaf-1 inhibition. O14727. reconstituted apoptosome caspase-3 activity, DEVD-Rh110 fluorescence. inhibition, % at 20 µM. actives 0.71% (n = 330,000). AID 489030; active = inhibition of at least 40% at 20 µM;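 also: plate controls were DMSO wells for no effect and DEVD-CHO caspase inhibitor wells for full effect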
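Assay system: Apoptosome proteins | Medium: pH 7.5 Hepes buffer with CHAPS, BSA, DTT | Also added: Cytochrome c and DEVD-Rh110 substrate | Times: 30 min plus 50 min, RT | Detection: Rhodamine 110 fluorescence at Ex 480/Em 540 nm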
MEKK2wt PB1 HTS – raises or lowers MEK5 binding to wildtype human MEKK2 PB1 domain; Q9Y2U5; bead flow cytometry, Alexa488-MEK5 binding to MEKK2 WT; actives lie on both sides; binding response (% of control), % at 10 µM; actives 1.1% (n = 290,000); in the data active = binding response below about 67% or above about 130%
UBC13 polyUb – human UBC13 polyubiquitination inhibition | P61088 | UBC13 polyubiquitin chain formation, TR-FRET | inhibition, % at 20 µM | actives 0.47% (n = 330,000); in the data active = inhibition above about 45%, passing the limit was not always enough
MEKK2wt confirm – raises or lowers MEK5 binding to wildtype human MEKK2, retest | AID 1892 | binding response (% of control), % at 10 µM | shares compounds with MEKK3 PB1 HTS | bead flow cytometry, Alexa488-MEK5 binding to MEKK2 WT; actives lie on both sides | actives 2.4% (n = 5,900); in the data active = binding response below about 16% or above about 210%; inactive = in between
MEKK2mut-MEK5 – signal of MEK5 binding to mutant human MEKK2, retest | shares compounds with MEKK3 PB1 HTS | bead flow cytometry, Alexa488-MEK5 binding to MEKK2 mutant | percent response, % at 10 µM | actives 2% (n = 5,900) | AID 1893; in the data active = percent response mostly above about 71%, no sharp cut-off; inactive = mostly below about 38%;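 also: higher means compound restores mutant binding toward wildtype level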
MEKK3-MEK5 inh – MEKK3-MEK5 PB1 inhibition, single concentration confirmation | shares compounds with MEKK3 PB1 HTS | bead flow cytometry, Alexa488-MEK5 binding to MEKK3; hits give low values | binding response (% of control), % at 10 µM | actives 1.8% (n = 5,900) | AID 1894;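 active = binding response below 72% of control, or above a set upper limit, though filed actives all read lower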;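 also: 100% = DMSO only wells and 0% = binding blocked by excess unlabeled MEK5; lower values mean stronger disruption of MEK5 binding to MEKK3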
Active calls of the source: *; [ ] = remark or other dose. The list is not random: actives were taken first. Their share in the collection is about 3%.

COc1ccccc1NS(=O)(=O)c1ccc2oc(=O)ccc2c1 was read as MEKK3 PB1 HTS 102, MEKK2mut PB1 HTS 0, UCH37 inh 5, Apaf1 inhib -5, MEKK2wt PB1 HTS 98 and UBC13 polyUb -10.
For COc1ccc(C=NNC(=O)c2nn(C)cc2Br)cc1CSCc1ccco1 the results were UCH37 inh -2.
Screening CCC(C)NC(=O)CN(c1cc(Cl)ccc1OC)S(C)(=O)=O (centres undefined) returned MEKK3 PB1 HTS 140*, MEKK2mut PB1 HTS 1, UCH37 inh 1, Apaf1 inhib -6, MEKK2wt PB1 HTS 114, UBC13 polyUb 14, MEKK2wt confirm 99, MEKK2mut-MEK5 -6 and MEKK3-MEK5 inh 99.
`O=C(O)c1cccc(-n2cccc2/C=C2/NC(=O)N(c3ccc(Cl)cc3)C2=O)c1` gave MEKK3 PB1 HTS 74*[inhibitor], MEKK2mut PB1 HTS -7, UCH37 inh 27*, MEKK2wt PB1 HTS 63*[inhibitor], MEKK2wt confirm 76, MEKK2mut-MEK5 -30 and MEKK3-MEK5 inh 86.
`CNC(=S)N1CCn2cccc2C1c1cc(OC)c(OC)c(OC)c1` (centres undefined) gave MEKK3 PB1 HTS 57*[inhibitor], MEKK2mut PB1 HTS -3, UCH37 inh 3, Apaf1 inhib -15, MEKK2wt PB1 HTS 81, UBC13 polyUb 20, MEKK2wt confirm 96, MEKK2mut-MEK5 -3 and MEKK3-MEK5 inh 99.
Cc1ccc(-n2ncc(C(=O)Nc3cc(Cl)cc(Cl)c3)c2C2CCNCC2)cc1C was read as MEKK3 PB1 HTS 106, MEKK2mut PB1 HTS 58*, UCH37 inh 8, MEKK2wt PB1 HTS 216*, MEKK2wt confirm 143, MEKK2mut-MEK5 -7 and MEKK3-MEK5 inh 94.
Screening COc1ccc(-c2sc(Nc3ccccc3)n[n+]2-c2ccc(F)cc2)cc1Br returned MEKK3 PB1 HTS 103, MEKK2mut PB1 HTS 8, UCH37 inh 3, Apaf1 inhib 4, MEKK2wt PB1 HTS 114 and UBC13 polyUb -2.
Screening O=C(COc1ccc(F)cc1)c1ccc2c(c1)CCCC2 returned MEKK3 PB1 HTS 109, MEKK2mut PB1 HTS 9, UCH37 inh -4, Apaf1 inhib 13, MEKK2wt PB1 HTS 100 and UBC13 polyUb -1.
Screening Cc1ccc(S(=O)(=O)NCC(c2cccnc2)N(C)C)cc1 (centres undefined) returned MEKK3 PB1 HTS 105, MEKK2mut PB1 HTS 2, UCH37 inh 1, Apaf1 inhib 1, MEKK2wt PB1 HTS 104 and UBC13 polyUb -6.
`COc1ccc(C(C)NCCC(c2ccc(OC(C)C)cc2)c2ccccc2OC)cc1` (centres undefined) gave MEKK3 PB1 HTS 110, MEKK2mut PB1 HTS 45*, UCH37 inh 0, Apaf1 inhib 21, MEKK2wt PB1 HTS 194*, UBC13 polyUb 37, MEKK2wt confirm 180, MEKK2mut-MEK5 44 and MEKK3-MEK5 inh 109.
`CCOc1ccc(/C=C/c2nc(C#N)c(NCCCN(C)C)o2)cc1` gave MEKK3 PB1 HTS 113, MEKK2mut PB1 HTS 26*, UCH37 inh -155, Apaf1 inhib 3, MEKK2wt PB1 HTS 140*, UBC13 polyUb 9, MEKK2wt confirm 103, MEKK2mut-MEK5 9 and MEKK3-MEK5 inh 101.
O=[N+]([O-])c1ccccc1CN1CCN(Cc2ccccn2)CC1 was read as MEKK3 PB1 HTS 2.0*[inhibitor], MEKK2mut PB1 HTS -84, UCH37 inh 2, Apaf1 inhib -7, MEKK2wt PB1 HTS 1.0*[inhibitor], UBC13 polyUb -4, MEKK2wt confirm 97, MEKK2mut-MEK5 -3 and MEKK3-MEK5 inh 96.
For C=CCC(NCc1ccco1)c1ccc(OC)c(OC)c1 (centres undefined) the results were MEKK3 PB1 HTS 0.0*[inhibitor], MEKK2mut PB1 HTS -16, UCH37 inh 2, Apaf1 inhib 2, MEKK2wt PB1 HTS -1.0*[inhibitor], UBC13 polyUb -10, MEKK2wt confirm 93, MEKK2mut-MEK5 -5 and MEKK3-MEK5 inh 98.
`C#CCOCCOCCOCCNc1nc(N2CCN(C(=O)[C@H]([C@@H](C)CC)n3cc([C@@H](N)CO)nn3)CC2)nc(N2CCN(C(=O)[C@H](Cc3ccc(O)cc3)n3cc([C@@H](N)C(C)CC)nn3)CC2)n1` (some centres undefined) gave MEKK3 PB1 HTS 106, MEKK2mut PB1 HTS 11, UCH37 inh 4, Apaf1 inhib -2, MEKK2wt PB1 HTS 111 and UBC13 polyUb 5.
`COc1ccc(NC(=O)N(Cc2cccs2)Cc2cc3cc4c(cc3[nH]c2=O)OCO4)cc1` gave MEKK3 PB1 HTS 137*, MEKK2mut PB1 HTS 1, Apaf1 inhib 7, MEKK2wt PB1 HTS 100, UBC13 polyUb -6, MEKK2wt confirm 99, MEKK2mut-MEK5 2 and MEKK3-MEK5 inh 104.
For CN(C)/C=C1\N=C(c2ccc3c(c2)OCO3)OC1=O the results were MEKK3 PB1 HTS 99, MEKK2mut PB1 HTS 9, UCH37 inh 17, Apaf1 inhib 9, MEKK2wt PB1 HTS 102 and UBC13 polyUb -18.
`COc1ccc(C)cc1N(C(=O)c1ccc(F)cc1)c1nc2ccccc2s1` gave MEKK3 PB1 HTS 92, MEKK2mut PB1 HTS 6, UCH37 inh 0, Apaf1 inhib 1, MEKK2wt PB1 HTS 98 and UBC13 polyUb 2.
`CCn1c(=NC(=O)CSCC(=O)Nc2nccs2)sc2ccccc21` gave MEKK3 PB1 HTS 98, MEKK2mut PB1 HTS -5, UCH37 inh 1, Apaf1 inhib 5, MEKK2wt PB1 HTS 96 and UBC13 polyUb 10.
`CS(=O)(=O)N1CCc2cc(S(=O)(=O)N3CCCCC3)ccc21` gave MEKK3 PB1 HTS 102, MEKK2mut PB1 HTS -2, UCH37 inh 1, Apaf1 inhib -10, MEKK2wt PB1 HTS 93 and UBC13 polyUb -2.
COc1ccc(/C=N\NC(=O)CCc2c(C)n[nH]c2C)c(OC)c1OC was read as MEKK3 PB1 HTS 134*, MEKK2mut PB1 HTS 2, Apaf1 inhib -11, MEKK2wt PB1 HTS 109, UBC13 polyUb 4, MEKK2wt confirm 111, MEKK2mut-MEK5 3 and MEKK3-MEK5 inh 100.
